Test results reported in ChEMBL document CHEMBL2016522, “Discovery and Hit-to-Lead Optimization of Non-ATP Competitive MK2 (MAPKAPK2) Inhibitors” (ACS Med Chem Lett, 2011).
pEC50, pIC50: −log10 of the molar value.

Tests used:
[1] = Cytotoxicity against human SW1353 cells after 30 mins by ATP-dependent luciferase luminescence assay; type: cell-based
[2] = target: T1, MAP kinase-activated protein kinase 2 (Homo sapiens, UniProt P49137); test: Inhibition of MK2 using Acam peptide as substrate incubated for 30 mins prior to substrate addition measured after 10 mins using 100 uM ATP by DELFIA assay
T1 sequence (P49137 whole entry): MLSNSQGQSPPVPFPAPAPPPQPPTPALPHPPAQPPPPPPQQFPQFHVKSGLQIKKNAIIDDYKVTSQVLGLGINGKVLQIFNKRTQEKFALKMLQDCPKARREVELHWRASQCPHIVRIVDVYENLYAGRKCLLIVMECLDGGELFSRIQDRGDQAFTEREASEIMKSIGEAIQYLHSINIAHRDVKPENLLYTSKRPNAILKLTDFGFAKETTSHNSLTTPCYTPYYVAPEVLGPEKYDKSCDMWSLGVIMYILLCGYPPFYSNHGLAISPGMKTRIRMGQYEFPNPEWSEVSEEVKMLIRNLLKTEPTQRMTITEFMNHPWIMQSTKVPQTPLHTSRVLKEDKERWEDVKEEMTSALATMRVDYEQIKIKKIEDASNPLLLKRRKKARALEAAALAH

[3] = target: T1, MAP kinase-activated protein kinase 2; test: Inhibition of MK2-mediated HSP27 phosphorylation in IL-1beta stimulated human SW1353 cells incubated for 30 mins prior to IL-1beta-stimulation measured after 27 mins by ELISA; type: cell-based
[4] = target: Serine/threonine-protein kinase Chk1 (Homo sapiens, UniProt O14757); test: Inhibition of human CHK1
[5] = target: T1, MAP kinase-activated protein kinase 2; test: Inhibition of MK2 using Acam peptide as substrate incubated for 30 mins prior to substrate addition measured after 10 mins using 2 uM ATP by DELFIA assay
[6] = target: Tyrosine-protein kinase Lck (Homo sapiens, UniProt P06239); test: Inhibition of human LCK
Sequence of Tyrosine-protein kinase Lck (P06239 whole entry): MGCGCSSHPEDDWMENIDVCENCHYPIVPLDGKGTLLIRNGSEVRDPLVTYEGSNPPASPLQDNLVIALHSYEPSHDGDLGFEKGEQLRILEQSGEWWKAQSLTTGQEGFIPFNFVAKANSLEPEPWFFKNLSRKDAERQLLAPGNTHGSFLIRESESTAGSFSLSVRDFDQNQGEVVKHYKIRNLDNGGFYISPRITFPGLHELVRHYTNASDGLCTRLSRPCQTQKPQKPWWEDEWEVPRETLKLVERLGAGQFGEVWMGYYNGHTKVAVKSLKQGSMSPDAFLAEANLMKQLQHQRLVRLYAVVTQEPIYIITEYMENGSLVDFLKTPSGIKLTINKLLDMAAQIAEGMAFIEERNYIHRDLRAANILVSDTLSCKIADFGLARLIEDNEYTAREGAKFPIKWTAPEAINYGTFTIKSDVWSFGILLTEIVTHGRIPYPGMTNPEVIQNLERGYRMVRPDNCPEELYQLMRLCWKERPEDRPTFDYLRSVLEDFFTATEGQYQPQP

[7] = target: Insulin-like growth factor 1 receptor (Homo sapiens, UniProt P08069); test: Inhibition of human IGF1R
[8] = target: Hepatocyte growth factor receptor (Homo sapiens, UniProt P08581); test: Inhibition of human MET
[9] = target: Inhibitor of nuclear factor kappa-B kinase subunit beta (Homo sapiens, UniProt O14920); test: Inhibition of human IKKB
Sequence of Inhibitor of nuclear factor kappa-B kinase subunit beta (O14920 whole entry): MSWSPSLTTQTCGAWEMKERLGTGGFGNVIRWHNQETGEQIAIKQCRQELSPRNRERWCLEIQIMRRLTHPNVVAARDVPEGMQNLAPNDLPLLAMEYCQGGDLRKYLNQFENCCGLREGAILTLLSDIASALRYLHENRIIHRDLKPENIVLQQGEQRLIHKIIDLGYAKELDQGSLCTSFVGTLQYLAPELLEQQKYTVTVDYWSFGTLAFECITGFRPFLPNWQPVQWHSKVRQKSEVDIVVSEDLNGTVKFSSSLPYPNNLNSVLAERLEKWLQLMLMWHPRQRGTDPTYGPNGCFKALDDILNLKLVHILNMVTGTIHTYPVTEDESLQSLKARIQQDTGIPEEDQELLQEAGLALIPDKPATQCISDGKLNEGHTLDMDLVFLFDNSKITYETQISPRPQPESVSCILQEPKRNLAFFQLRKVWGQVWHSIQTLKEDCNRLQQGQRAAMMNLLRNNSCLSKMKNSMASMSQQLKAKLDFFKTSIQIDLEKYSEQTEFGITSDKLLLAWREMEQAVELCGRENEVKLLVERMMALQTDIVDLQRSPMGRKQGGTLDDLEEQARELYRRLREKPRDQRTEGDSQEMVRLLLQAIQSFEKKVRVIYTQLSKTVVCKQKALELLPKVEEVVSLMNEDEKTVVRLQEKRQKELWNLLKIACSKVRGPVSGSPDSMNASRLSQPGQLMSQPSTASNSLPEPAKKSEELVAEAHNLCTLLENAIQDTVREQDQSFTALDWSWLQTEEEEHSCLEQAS

[10] = target: Rho-associated protein kinase 2 (Homo sapiens, UniProt O75116); test: Inhibition of human ROCK2
[11] = target: Interleukin-1 receptor-associated kinase 4 (Homo sapiens, UniProt Q9NWZ3); test: Inhibition of human IRAK4
[12] = Solubility of the compound; type: physicochemical
[13] = target: Testis-specific serine/threonine-protein kinase 2 (Homo sapiens, UniProt Q96PF2); test: Inhibition of human TSSK2
Sequence of Testis-specific serine/threonine-protein kinase 2 (Q96PF2 whole entry): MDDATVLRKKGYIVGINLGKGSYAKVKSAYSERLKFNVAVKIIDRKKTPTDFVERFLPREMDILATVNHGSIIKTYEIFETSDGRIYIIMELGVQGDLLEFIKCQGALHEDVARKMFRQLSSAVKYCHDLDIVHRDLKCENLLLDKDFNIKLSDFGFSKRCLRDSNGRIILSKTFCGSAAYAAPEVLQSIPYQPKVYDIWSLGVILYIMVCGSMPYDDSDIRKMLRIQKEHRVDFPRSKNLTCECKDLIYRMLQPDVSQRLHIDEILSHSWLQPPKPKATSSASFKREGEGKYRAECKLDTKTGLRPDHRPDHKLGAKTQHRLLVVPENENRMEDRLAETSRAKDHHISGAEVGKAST

[14] = target: RAC-alpha serine/threonine-protein kinase (Homo sapiens, UniProt P31749); test: Inhibition of human AKT1
Sequence of RAC-alpha serine/threonine-protein kinase (P31749 whole entry): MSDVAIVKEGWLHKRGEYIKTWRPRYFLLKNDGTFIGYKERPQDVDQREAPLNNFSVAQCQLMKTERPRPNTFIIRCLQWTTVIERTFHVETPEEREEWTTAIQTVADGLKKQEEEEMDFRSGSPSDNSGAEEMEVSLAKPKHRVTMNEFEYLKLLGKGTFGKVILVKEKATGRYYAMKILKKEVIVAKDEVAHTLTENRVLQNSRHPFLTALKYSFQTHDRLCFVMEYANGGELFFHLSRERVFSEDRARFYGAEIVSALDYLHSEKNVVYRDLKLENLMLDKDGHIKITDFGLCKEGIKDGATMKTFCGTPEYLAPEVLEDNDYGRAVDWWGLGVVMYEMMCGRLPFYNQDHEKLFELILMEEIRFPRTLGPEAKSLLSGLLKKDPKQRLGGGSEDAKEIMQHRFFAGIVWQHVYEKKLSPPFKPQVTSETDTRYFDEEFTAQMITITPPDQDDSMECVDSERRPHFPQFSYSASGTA

[15] = target: Calcium/calmodulin-dependent protein kinase type IV (Homo sapiens, UniProt Q16566); test: Inhibition of human CAMK4
[16] = target: Serine/threonine-protein kinase 3 (Homo sapiens, UniProt Q13188); test: Inhibition of human MST2
Sequence of Serine/threonine-protein kinase 3 (Q13188 whole entry, canonical isoform): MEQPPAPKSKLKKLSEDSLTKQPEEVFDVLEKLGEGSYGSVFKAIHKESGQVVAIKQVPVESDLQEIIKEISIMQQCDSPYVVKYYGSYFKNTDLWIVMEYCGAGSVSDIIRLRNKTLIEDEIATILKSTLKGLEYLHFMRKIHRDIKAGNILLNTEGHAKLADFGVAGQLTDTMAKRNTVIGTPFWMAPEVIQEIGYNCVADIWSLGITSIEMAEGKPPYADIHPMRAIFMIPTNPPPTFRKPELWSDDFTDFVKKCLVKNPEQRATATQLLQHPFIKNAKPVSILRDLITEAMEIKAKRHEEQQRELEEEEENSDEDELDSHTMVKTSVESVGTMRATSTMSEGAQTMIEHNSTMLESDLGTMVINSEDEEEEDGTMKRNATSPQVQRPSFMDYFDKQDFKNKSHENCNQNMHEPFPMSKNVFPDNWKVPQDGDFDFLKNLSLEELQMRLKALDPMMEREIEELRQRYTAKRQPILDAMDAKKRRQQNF

[17] = target: Casein kinase I isoform delta (Homo sapiens, UniProt P48730); test: Inhibition of human CSNK1D
Sequence of Casein kinase I isoform delta (P48730 whole entry, canonical isoform): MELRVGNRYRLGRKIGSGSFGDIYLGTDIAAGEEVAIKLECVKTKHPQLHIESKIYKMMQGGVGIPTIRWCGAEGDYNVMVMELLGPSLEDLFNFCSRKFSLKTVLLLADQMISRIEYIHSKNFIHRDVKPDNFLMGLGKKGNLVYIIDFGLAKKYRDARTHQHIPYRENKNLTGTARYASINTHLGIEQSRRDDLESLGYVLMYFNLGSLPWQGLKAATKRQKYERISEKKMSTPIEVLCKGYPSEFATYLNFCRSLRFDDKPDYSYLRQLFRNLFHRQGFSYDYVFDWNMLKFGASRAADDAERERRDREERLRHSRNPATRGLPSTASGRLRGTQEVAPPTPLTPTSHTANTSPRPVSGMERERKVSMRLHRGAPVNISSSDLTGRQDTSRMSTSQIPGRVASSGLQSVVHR

[18] = test system: THP-1; test: Antiinflammatory activity in human THP1 cells assessed as inhibition of LPS-induced TNFalpha production incubated for 30 mins prior to LPS-challenge measured after 3 hrs by ELISA; type: functional, cell-based
Outline: (§1)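 Human THP1 acute monocytic leukemia cells are treated with a range of compound concentrations and stimulated with LPS. Secreted TNFα or IL6 is then measured. Each data point is the average, with standard error, of duplicate samples.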

[19] = test system: THP-1; test: Antiinflammatory activity in human THP1 cells assessed as inhibition of LPS-induced IL6 production incubated for 30 mins prior to LPS-challenge measured after 18 hrs by immunoabsorbent-based electrochemical luminescence assay; type: functional, cell-based; outline: as §1
[20] = test system: SW1353; test: Inhibition of IL1beta-stimulated MMP13 secretion in human SW1353 cells incubated for 30 mins prior to IL1beta-stimulation measured after 24 hrs by ELISA; type: functional, cell-based
Outline: (§2)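 Cells are treated with a range of compound concentrations, then stimulated with IL1-β, and secreted MMP-13 is measured. Two cell systems are used: the SW1353 line and human primary chondrocytes derived from osteoarthritis tissue. Each data point is the average, with standard error, of duplicate samples.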

[21] = organism: Homo sapiens; test: (§3) Inhibition of IL1beta-stimulated MMP13 secretion in human primary chondrocytes incubated for 30 mins prior to IL1beta-stimulation measured after 24 hrs by ELISA; type: functional, cell-based; outline: as §2
[22] = target: Casein kinase I isoform gamma-3 (Homo sapiens) (UniProt Q9Y6M4); test: Inhibition of human CK1gamma3 at 10 uM
[23] = AUC (0 to 6 hrs) in rat at 10 mg/kg, po; type: ADME, organism-based; parameters: time < 6 hr, dose 10 mg/kg, route oral; settings: plasma
Outline: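 Single oral dose of 10 mg/kg in rats. Plasma exposure is reported as AUC in nM h.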

[24] = target: T2, Cytochrome P450 3A4 (Homo sapiens, UniProt P08684); test: Inhibition of CYP3A4 in human liver microsomes co-incubated with testosterone; type: ADME, Microsome
T2 sequence (P08684 whole entry): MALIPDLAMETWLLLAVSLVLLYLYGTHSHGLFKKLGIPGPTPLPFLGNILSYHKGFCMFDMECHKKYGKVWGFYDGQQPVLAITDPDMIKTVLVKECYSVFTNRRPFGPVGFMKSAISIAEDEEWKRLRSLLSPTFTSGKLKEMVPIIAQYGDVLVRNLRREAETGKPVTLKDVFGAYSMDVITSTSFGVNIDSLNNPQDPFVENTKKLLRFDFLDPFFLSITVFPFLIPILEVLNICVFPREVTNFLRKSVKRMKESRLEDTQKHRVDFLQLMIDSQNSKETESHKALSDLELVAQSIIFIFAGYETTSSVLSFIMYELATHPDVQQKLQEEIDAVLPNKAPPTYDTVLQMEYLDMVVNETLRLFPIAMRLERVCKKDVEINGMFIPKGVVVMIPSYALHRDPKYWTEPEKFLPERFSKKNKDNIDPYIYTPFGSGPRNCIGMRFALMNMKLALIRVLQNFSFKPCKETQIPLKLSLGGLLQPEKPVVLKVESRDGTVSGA
Outline: (§4)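 Tested against a panel of cytochrome P450 enzymes at compound concentrations up to 30 μM.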

[25] = target: T3, Cytochrome P450 2C9 (Homo sapiens, UniProt P11712); test: Inhibition of CYP2C9 in human liver microsomes using tolbutamide as substrate incubated for 30 mins prior to substrate addition; type: ADME, Microsome; outline: as §4
T3 sequence (P11712 whole entry): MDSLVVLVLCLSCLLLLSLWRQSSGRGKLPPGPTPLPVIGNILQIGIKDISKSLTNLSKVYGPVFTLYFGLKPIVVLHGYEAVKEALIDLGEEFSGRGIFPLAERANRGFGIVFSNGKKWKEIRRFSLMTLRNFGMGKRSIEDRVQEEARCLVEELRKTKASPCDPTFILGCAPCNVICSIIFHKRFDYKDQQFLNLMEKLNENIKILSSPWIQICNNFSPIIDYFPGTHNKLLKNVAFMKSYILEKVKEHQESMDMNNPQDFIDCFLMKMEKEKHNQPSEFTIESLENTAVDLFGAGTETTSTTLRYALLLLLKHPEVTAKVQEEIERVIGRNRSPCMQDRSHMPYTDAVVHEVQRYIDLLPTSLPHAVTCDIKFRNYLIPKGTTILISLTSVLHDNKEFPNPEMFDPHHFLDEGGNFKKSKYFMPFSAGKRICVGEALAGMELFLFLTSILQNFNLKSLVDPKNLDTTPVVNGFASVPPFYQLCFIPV

[26] = target: T2, Cytochrome P450 3A4; test: Inhibition of CYP3A4 in human liver microsomes using testosterone as substrate incubated for 30 mins prior to substrate addition; type: ADME, Microsome; outline: as §4
[27] = as §3; type: functional, cell-based; outline: as §2
[28] = target: T4, Cytochrome P450 2D6 (Homo sapiens, UniProt P10635); test: Inhibition of CYP2D6 in human liver microsomes co-incubated with dextromethorphan; type: ADME, Microsome; outline: as §4
T4 sequence (P10635 whole entry): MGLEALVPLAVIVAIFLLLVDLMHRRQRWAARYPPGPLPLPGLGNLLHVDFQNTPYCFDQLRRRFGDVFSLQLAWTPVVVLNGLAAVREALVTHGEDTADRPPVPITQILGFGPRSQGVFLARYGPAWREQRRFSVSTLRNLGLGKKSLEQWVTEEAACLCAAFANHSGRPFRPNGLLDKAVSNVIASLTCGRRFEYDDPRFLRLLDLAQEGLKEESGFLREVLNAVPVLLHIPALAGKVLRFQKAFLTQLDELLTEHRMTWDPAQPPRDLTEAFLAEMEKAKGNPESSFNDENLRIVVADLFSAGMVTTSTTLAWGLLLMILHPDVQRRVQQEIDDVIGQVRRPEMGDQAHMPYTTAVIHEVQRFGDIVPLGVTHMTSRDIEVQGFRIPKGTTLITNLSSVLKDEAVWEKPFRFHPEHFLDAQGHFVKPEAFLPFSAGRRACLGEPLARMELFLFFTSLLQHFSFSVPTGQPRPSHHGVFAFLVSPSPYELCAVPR

[29] = target: T3, Cytochrome P450 2C9; test: Inhibition of CYP2C9 in human liver microsomes co-incubated with tolbutamide; type: ADME, Microsome; outline: as §4
[30] = target: T4, Cytochrome P450 2D6; test: Inhibition of CYP2D6 in human liver microsomes using dextromethorphan as substrate incubated for 30 mins prior to substrate addition; type: ADME, Microsome; outline: as §4

SMILES	CC50 at 0.5 h [1] [µM]	pIC50 [2]	pEC50 [3]	further results
O=C(c1ccc(-c2ccc(Cl)cc2)o1)N(Cc1ccncc1)c1ccc(N2CCNCC2)cc1	> 8			
Cn1ccnc1CN(C(=O)c1ccc(-c2ccc(Cl)cc2)o1)c1ccc(N2CCNCC2)cc1	> 20			
O=C(Nc1ccc(N2CCNCC2)cc1)c1cc(-c2ccc(Cl)cc2)on1	1	5.12	5.72	
O=C(Nc1ccc(N2CCNCC2)cc1C(F)(F)F)c1ccc(-c2ccc(Cl)cc2)o1	18	< 4.70	< 5.10	
CN(C(=O)c1ccc(-c2ccc(Cl)cc2)o1)c1ccc(N2CCNCC2)cc1	> 20			
O=C(Nc1ccc(N2CCNCC2)cc1)c1ccc(-c2ccc(Cl)cc2)o1	> 10	5.26	5.70	pIC50 [4]: < 4.52; pIC50 [5]: 5.30; pIC50 [6]: < 4.52; pIC50 [7]: < 4.52; pIC50 [8]: < 4.52; pIC50 [9]: < 4.52; pIC50 [10]: < 4.52; pIC50 [11]: 5.12; solubility [12]: > 20 µM; pIC50 [13]: < 4.52; pIC50 [14]: < 4.52; pIC50 [15]: < 4.52; pIC50 [16]: < 4.52; pIC50 [17]: < 4.52
O=C(c1ccc(-c2ccc(Cl)cc2)o1)N(Cc1ccccn1)c1ccc(N2CCNCC2)cc1 [listing 1 of 2 here]				inhibition [18]: Dose-dependent effect; inhibition [19]: Dose-dependent effect; inhibition [20]: Dose-dependent effect; inhibition [21]: Dose-dependent effect; inhibition [22]: > 50%
Cc1cc(Cl)ccc1-c1ccc(C(=O)Nc2ccc(N3CCNCC3)cc2)o1	8.8	5.23	5.85	
CN1CCN(c2ccc(NC(=O)c3ccc(-c4ccc(Cl)cc4)o3)cc2)CC1		5.22	4.70	
O=C(Nc1ccc(N2CCNCC2)cc1)c1ccc(-c2ccc(C(F)(F)F)cc2)o1	> 15	4.70	< 5.11	
CC(C)N(C(=O)c1ccc(-c2ccc(Cl)cc2)o1)c1ccc(N2CCNCC2)cc1	> 20	5.92	5.57	
CCCN(C(=O)c1ccc(-c2ccc(Cl)cc2)o1)c1ccc(N2CCNCC2)cc1	> 20			
CCCCN(C(=O)c1ccc(-c2ccc(Cl)cc2)o1)c1ccc(N2CCNCC2)cc1	19			
Cl.O=C(c1ccc(-c2ccc(Cl)cc2)o1)N(Cc1ccccn1)c1ccc(N2CCNCC2)cc1				AUC(0-t) at 6 h [23]: 2.3 µM·h
O=C(Nc1ccc(N2CCNCC2)cc1)c1ccc(-c2cccc(Cl)c2)o1	13	< 4.70	< 5.30	
O=C(Nc1ccc(N2CCNCC2)cc1)c1ccc(-c2ccc(Cl)cc2Cl)o1	8.1	5.12	5.80	
O=C(Nc1ccc(N2CCNCC2)cc1)c1csc(-c2ccc(Cl)cc2)n1	0.9	5.02	6.05	
O=C(Nc1ccc(N2CCNCC2)cc1)c1ccc(-c2ccccc2Cl)o1	15	5.10	< 5.10	
COc1ccc(-c2ccc(C(=O)Nc3ccc(N4CCNCC4)cc3)o2)cc1		4.66	5.10	
O=C(Nc1ccc(N2CCNCC2)cc1)c1ccc(-c2ccc(Cl)s2)o1	> 20	5.16	< 5.10	
O=C(Nc1ccc(N2CCNCC2)cc1)c1ccc(-c2ccc(Cl)cc2)s1	8	5.05	5.30	
O=C(Nc1ccc(C2=CCNCC2)cc1)c1ccc(-c2ccc(Cl)cc2)o1	6.5	5.68	5.89	
O=C(Nc1ccc(N2CCNCC2=O)cc1)c1ccc(-c2ccc(Cl)cc2)o1		4.82		
CCN(C(=O)c1ccc(-c2ccc(Cl)cc2)o1)c1ccc(N2CCNCC2)cc1	> 8			
O=C(Nc1ccc(N2CCC(O)CC2)cc1)c1ccc(-c2ccc(Cl)cc2)o1		< 4.70		
O=C(Nc1ccc(N2CCNCC2)cc1)c1cccc(-c2ccc(Cl)cc2)n1	> 10	4.96	5.41	
O=C(Nc1ccc(N2CCNCC2)c(F)c1)c1ccc(-c2ccc(Cl)cc2)o1	16	5.17	< 5.47	
O=C(c1ccc(-c2ccc(Cl)cc2)o1)N(Cc1ccccn1)c1ccc(N2CCNCC2)cc1 [listing 2 of 2 here]	> 20			pIC50 [18]: 5.36; pIC50 [24]: < 4.70; pIC50 [19]: 5.28; pIC50 [20]: 5.24; pIC50 [25]: < 4.52; pIC50 [26]: < 4.70; pIC50 [27]: 5.66; pIC50 [28]: < 4.70; pIC50 [29]: < 4.70; pIC50 [30]: < 4.70
